Results on 22 compounds are retold here after ChEMBL document CHEMBL1135484, “Structural features of azidopyridinyl neonicotinoid probes conferring high affinity and selectivity for mammalian alpha4beta2 and Drosophila nicotinic receptors” (J Med Chem, 2002).

One assay has as its system Drosophila melanogaster. The assay can be described thus: Selectivity ratio of Ki of Nicotinic acetylcholine receptor of Drosophila to Nicotinic acetylcholine receptor alpha4-beta2.
Assay [1] has as its target Neuronal acetylcholine receptor; alpha4/beta2. Nature of the assay: Potency to displace [3H]nicotine binding to Nicotinic acetylcholine receptor alpha4-beta2 immuno-isolated from M10 cells. Type of assay: cell-based, Gallus gallus.
Assay [2] in a line: Potency to displace [3H]IMI binding to Nicotinic acetylcholine receptor from Drosophila head membranes. Also noted: species or system Drosophila melanogaster. Put shortly: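 Drosophila head membranes as receptor source, competition against [3H]IMI binding; IC50 (concentration giving 50% inhibition of specific binding) fitted by iterative nonlinear least-squares regression.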

`[N-]=[N+]=Nc1ccncc1Cn1ccnc1N[N+](=O)[O-]`: in the assay on Drosophila melanogaster, the Selectivity was 27. Also, the results for the inhibitory constant (Ki) in assay [1] and in assay [2] were 95800 nM and 3600 nM, respectively.

For the compound `O=[N+]([O-])/N=C1\NCCN1Cc1ccc(Cl)nc1` [IMIDACLOPRID], the Selectivity in the assay with Drosophila melanogaster was determined as 327. For the same compound, the affinity in assay [2], expressed as Ki, was 2.2 nM.

Consider `[N-]=[N+]=Nc1cc(Cn2ccs/c2=N\[N+](=O)[O-])cnc1Cl`, for which, in the assay with Drosophila melanogaster, the Selectivity was determined as 44. For the same compound, the Ki (commonly a measure of affinity in units of concentration, obtained from inhibition or displacement) in assay [1] amounted to 170 nM; in assay [2], 3.9 nM.

Consider `[N-]=[N+]=Nc1cc(Cl)ncc1Cn1ccnc1N[N+](=O)[O-]`, for which the Selectivity in the assay with Drosophila melanogaster came out at 37. Moreover, the figures for the Ki in assay [1] and in assay [2] were 16900 nM and 460 nM, respectively.

`N#C/N=c1\sccn1Cc1cnc(Cl)c(N=[N+]=[N-])c1`: the Selectivity in the assay on Drosophila melanogaster amounted to 4.3. The Ki in assay [1] came out at 120 nM; in assay [2] it was 28 nM.

As for `[N-]=[N+]=Nc1cc(CN2CCNC2=N[N+](=O)[O-])cnc1Cl` [5-AZIDOIMIDACLOPRID], the Ki in assay [1] amounted to 340 nM.

Consider `[N-]=[N+]=Nc1cc(CN2CCN=C2N)cnc1Cl`, for which the Selectivity in the assay with Drosophila melanogaster came to 2190. Besides, the values for the Ki in assay [1] and in assay [2] were 2.6 nM and 5700 nM, respectively.

In assay [1], `O=[N+]([O-])NC1=NCCN1Cc1ccc(Cl)nc1` [IMIDACLOPRID] yielded a Ki of 720 nM. This lies in the sub-micromolar range.

In the case of `[N-]=[N+]=Nc1cc(Cl)ncc1Cn1ccsc1=N`, the Selectivity in the assay with Drosophila melanogaster was found to be 29. For the same compound, the results for the Ki in assay [1] and in assay [2] were 110 nM and 3200 nM, respectively.

In the case of `O=[N+]([O-])/N=c1\sccn1Cc1ccc(Cl)nc1`, the Selectivity in the assay on Drosophila melanogaster came out at 486. Further, the results for the Ki in assay [1] and in assay [2] were 170 nM and 0.35 nM, respectively.

As to `[N-]=[N+]=Nc1ccncc1Cn1ccsc1=N`, the Selectivity in the assay with Drosophila melanogaster came to 36. In addition, the Ki came out at 820 nM in assay [1] and 30000 nM in assay [2].

For `[N-]=[N+]=Nc1cncc(Cn2ccsc2=N)c1`, the Selectivity in the assay with Drosophila melanogaster was 867. For the same compound, the Ki in assay [1] worked out at 8.3 nM; in assay [2], 7200 nM.

As for `N#C/N=c1\sccn1Cc1ccc(Cl)nc1` [THIACLOPRID OLEFIN], the Selectivity with Drosophila melanogaster turned out to be 86. The Ki in assay [1] was found to be 120 nM; in assay [2], 1.4 nM.

With `[N-]=[N+]=Nc1cc(Cn2ccnc2N[N+](=O)[O-])cnc1Cl`, in the assay with Drosophila melanogaster, the Selectivity was found to be 23. The values for the Ki in assay [1] and in assay [2] were 300 nM and 13 nM, respectively.

On to `N=C1NCCN1Cc1ccc(Cl)nc1` [DESNITROIMIDACLOPRID], for which the Selectivity in the assay on Drosophila melanogaster was 364. The values for the Ki in assay [1] and in assay [2] were 2.2 nM and 800 nM, respectively.

Consider `O=[N+]([O-])Nc1nccn1Cc1ccc(Cl)nc1` [DEHYDROIMIDACLOPRID], for which the Selectivity with Drosophila melanogaster was 553. Also, the Ki in assay [1] worked out at 470 nM; in assay [2] it was 0.85 nM.

In assay [2], `CN1CCC[C@H]1c1cccnc1` [NICOTINE] came in with a Ki of 2000 nM.

`[N-]=[N+]=Nc1cncc(Cn2ccnc2N[N+](=O)[O-])c1`: the Selectivity in the assay on Drosophila melanogaster is 10. Further, the Ki in assay [1] is 5400 nM; in assay [2], 540 nM.

`[N-]=[N+]=Nc1cc(Cn2ccsc2=N)cnc1Cl`: in the assay on Drosophila melanogaster, the Selectivity came out at 1600. Moreover, the figures for the Ki in assay [1] and in assay [2] were 0.47 nM and 750 nM, respectively.

As to `Clc1ccc(C2CC3CCC2N3)cn1` (stereo unspecified) [EPIBATIDINE], the affinity in assay [2], expressed as Ki, was 220 nM.

In the case of `[N-]=[N+]=Nc1cc(CN2CCN/C2=N\[N+](=O)[O-])cnc1Cl` [5-AZIDOIMIDACLOPRID], the Selectivity in the assay with Drosophila melanogaster stood at 14. In assay [2], this compound gave a Ki of 24 nM.

In the case of `N=c1sccn1Cc1ccc(Cl)nc1`, in the assay on Drosophila melanogaster, the Selectivity worked out at 256. Moreover, the Ki in assay [1] came out at 0.39 nM; in assay [2], 100 nM.
